Results as given in ChEMBL document CHEMBL1153086, “N-acylpolyamine inhibitors of HDM2 and HDMX binding to p53” (Bioorg Med Chem, 2009).

Experiments:
[1] = molecular target: E3 ubiquitin-protein ligase Mdm2 (Homo sapiens, UniProt Q00987); assay: Inhibition of HDM2 expressed in Escherichia coli BL21 (DE3) assessed as inhibition of HDM2 binding to p53 protein by fluorescence anisotropy competition method
How it was run: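 Fluorescence anisotropy competition: HDM2(11–119) at 2.2 μM with 30 nM fluorescein-labeled human p53(15–29) (protein in 70-fold molar excess) in 10 mM Tris-HCl pH 7.6, 150 mM NaCl, 0.50 mM EDTA, 2 mM β-mercaptoethanol, incubated room temperature 1 h or 4 °C overnight. Competitor diluted in water from ~10−2 M stocks. Anisotropy read at 25 °C in triplicate; IC50 from nonlinear fit with slope factor.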

Protein Mdm4 = molecular target: T1, Protein Mdm4 (Homo sapiens, UniProt O15151); assay: Inhibition of GST-tagged HDMX expressed in Escherichia coli BL21 (DE3) assessed as inhibition of HDMX binding to p53 protein by fluorescence anisotropy competition method
T1 sequence (O15151 whole entry): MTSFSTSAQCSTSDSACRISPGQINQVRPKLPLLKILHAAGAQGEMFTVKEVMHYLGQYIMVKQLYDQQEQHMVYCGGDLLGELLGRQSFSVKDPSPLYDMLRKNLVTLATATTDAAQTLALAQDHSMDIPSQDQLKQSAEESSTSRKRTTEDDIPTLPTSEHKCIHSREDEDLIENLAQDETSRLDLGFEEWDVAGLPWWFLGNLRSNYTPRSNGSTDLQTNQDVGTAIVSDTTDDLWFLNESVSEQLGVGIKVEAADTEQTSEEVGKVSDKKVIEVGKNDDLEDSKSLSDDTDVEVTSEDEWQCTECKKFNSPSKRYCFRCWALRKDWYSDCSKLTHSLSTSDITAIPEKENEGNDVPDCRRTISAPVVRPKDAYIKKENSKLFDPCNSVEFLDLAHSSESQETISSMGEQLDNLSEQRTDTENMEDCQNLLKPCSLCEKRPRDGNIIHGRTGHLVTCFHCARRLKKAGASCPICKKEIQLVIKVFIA

Chain of E3 ubiquitin-protein ligase Mdm2 (Q00987 whole entry): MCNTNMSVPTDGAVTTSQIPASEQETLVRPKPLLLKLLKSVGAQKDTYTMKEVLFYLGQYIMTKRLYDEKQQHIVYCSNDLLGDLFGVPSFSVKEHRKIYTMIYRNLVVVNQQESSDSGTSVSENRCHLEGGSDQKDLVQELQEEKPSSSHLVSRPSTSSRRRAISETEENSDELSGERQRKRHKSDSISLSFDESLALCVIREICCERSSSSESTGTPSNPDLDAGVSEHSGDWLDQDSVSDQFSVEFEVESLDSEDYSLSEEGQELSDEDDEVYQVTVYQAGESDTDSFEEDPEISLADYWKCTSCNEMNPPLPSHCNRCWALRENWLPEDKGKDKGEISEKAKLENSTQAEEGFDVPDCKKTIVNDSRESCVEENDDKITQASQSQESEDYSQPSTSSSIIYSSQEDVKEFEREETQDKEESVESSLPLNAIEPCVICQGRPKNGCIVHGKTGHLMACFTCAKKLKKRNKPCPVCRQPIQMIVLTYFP

SMILES | IC50 ([1]; read-out: IC50) | IC50 (Protein Mdm4; read-out: IC50) | IC50 [1] | IC50 (Protein Mdm4)
Cc1ccc(CCNC(=O)N(CC(CCCCN)N(CC(CCC(=O)O)NC(=O)CCC(C)C)C(=O)NCCCC2CCCCC2)C(CCC(=O)O)CN(CCC(N)=O)C(=O)NCCCc2ccc(Br)cc2)cc1 (centres undefined) | 2.3 µM | 3.2 µM | – | –
NCCCC[C@@H](CN(C(=O)NCCCC1CCCCC1)[C@@H](CCCCN)CN(C(=O)NCCc1ccc(Br)cc1)[C@@H](CCCCN)CN(CCC(N)=O)C(=O)NCCCc1ccc(F)cc1)NC(N)=O | – | – | Not Active | Not Active
NCCCCC(CN(C(=O)NCCc1ccc(Br)cc1)C(CCC(=O)O)CN(CCC(N)=O)C(=O)NCCCc1ccc(Br)cc1)N(CC(CCC(=O)O)NC(=O)NCC1CCCCC1)C(=O)NCCCC1CCCCC1 (centres undefined) | 6.6 µM | 8 µM | – | –
NCCCCC(CN(C(=O)NCCc1ccc(Br)cc1)C(CCC(=O)O)CN(CCC(N)=O)C(=O)NCCCc1ccc(Br)cc1)N(CC(CCC(=O)O)NC(=O)CCC1CCCCC1)C(=O)NCCCC1CCCCC1 (centres undefined) | 2.8 µM | 7.5 µM | – | –
C=CCNC(=O)NC(CCC(=O)O)CN(C(=O)NCCCC1CCCCC1)C(CCCCN)CN(C(=O)NCCc1ccc(Br)cc1)C(CCC(=O)O)CN(CCC(N)=O)C(=O)NCCCc1ccc(Br)cc1 (centres undefined) | 17 µM | 10 µM | – | –
NCCCCC(CN(C(=O)NCCc1ccc(Br)cc1)C(CCC(=O)O)CN(CCC(N)=O)C(=O)NCCCc1ccc(Br)cc1)N(CC(CCC(=O)O)NC(=O)Cc1ccccc1)C(=O)NCCCC1CCCCC1 (centres undefined) | 10.5 µM | 7.6 µM | – | –
Cc1ccc(CCNC(=O)N(CC(CCCCN)N(CC(CCC(=O)O)NC(=O)CCC(C)C)C(=O)NCCCC2CCCCC2)C(CCC(=O)O)CN(CCC(N)=O)C(=O)NCCCc2ccc(F)cc2)cc1 (centres undefined) | 2.9 µM | 5.1 µM | – | –
CC(C)CCC(=O)N[C@@H](CCCC(=O)O)CN(C(=O)NCCCC1CCCCC1)[C@@H](CCCCN)CN(C(=O)NCCc1ccc(Br)cc1)[C@@H](CCCC(=O)O)CN(CCC(N)=O)C(=O)NCCCc1ccc(F)cc1 | 5.9 µM | 41 µM | – | –
Cc1ccc(CCNC(=O)N(CC(CCCCN)N(CC(CCC(=O)O)NC(=O)CCC(C)C)C(=O)NCCCC2CCCCC2)C(CCC(=O)O)CN(CCC(N)=O)C(=O)NCCCCc2ccc(F)cc2)cc1 (centres undefined) | 13 µM | 14 µM | – | –
NCCCCC(CN(C(=O)NCCc1ccc(Br)cc1)C(CCC(=O)O)CN(CCC(N)=O)C(=O)NCCCc1ccc(Br)cc1)N(CC(CCC(=O)O)NC(=O)[C@@H]1CCCN1)C(=O)NCCCC1CCCCC1 (some centres undefined) | 8.2 µM | 10 µM | – | –
NCCCCC(CN(C(=O)NCCc1ccc(Br)cc1)C(CCC(=O)O)CN(CCC(N)=O)C(=O)NCCCc1ccc(Br)cc1)N(CC(CCC(=O)O)NC(N)=O)C(=O)NCCCC1CCCCC1 (centres undefined) | 6.4 µM | 6.5 µM | – | –
CC(C)CCC(=O)NC(CCC(=O)O)CN(C(=O)NCCCC1CCCCC1)C(CCCCN)CN(C(=O)NCCc1ccc(Br)cc1)C(CCC(=O)O)CN(CCC(N)=O)C(=O)NCCCc1ccc(Br)cc1 (centres undefined) | 2.8 µM | 4.1 µM | – | –
CC(C)CCC(=O)NC(CCC(=O)O)CN(C(=O)NCCCC1CCCCC1)C(CCCCN)CN(C(=O)NCCc1ccc(Br)cc1)C(CCC(=O)O)CN(CCC(N)=O)C(=O)NCCCc1ccc(F)cc1 (centres undefined) | 2.6 µM | 2.7 µM | – | –
CC(C)CCCNC(=O)N(CC(CCC(=O)O)NC(N)=O)C(CCCCN)CN(C(=O)NCCc1ccc(Br)cc1)C(CCC(=O)O)CN(CCC(N)=O)C(=O)NCCCc1ccc(Br)cc1 (centres undefined) | 9.2 µM | 24 µM | – | –
CC(C)CCCNC(=O)N(CC(CCC(=O)O)NC(N)=O)C(CCCCN)CN(C(=O)NCCc1ccc(Br)cc1)C(CCC(=O)O)CN(CCC(N)=O)C(=O)NCCCc1ccccc1 (centres undefined) | 18 µM | – | – | –
CC(C)CCCNC(=O)N(CC(CCC(=O)O)NC(N)=O)C(CCCCN)CN(C(=O)NCCCc1ccc(Br)cc1)C(CCC(=O)O)CN(CCC(N)=O)C(=O)NCCCc1ccccc1 (centres undefined) | 20 µM | – | – | –

SMILES | IC50 ([1]; read-out: IC50) | IC50 (Protein Mdm4; read-out: IC50) | IC50 [1] | IC50 (Protein Mdm4)
NCCCCC(CN(C(=O)NCCc1ccc(Br)cc1)C(CCC(=O)O)CN(CCC(N)=O)C(=O)NCCCc1ccc(Br)cc1)N(CC(CCC(=O)O)NC(N)=O)C(=O)NCCCc1ccccc1 (centres undefined) | 13 µM | 20 µM | – | –
CC(C)CCNC(=O)N(CC(CCC(=O)O)NC(N)=O)C(CCCCN)CN(C(=O)NCCc1ccc(Cl)cc1)C(CCC(=O)O)CN(CCC(N)=O)C(=O)NCCc1ccccc1 (centres undefined) | > 100 µM | – | – | –
CC(C)CCCNC(=O)N(CC(CCC(=O)O)NC(N)=O)C(CCCCN)CN(C(=O)NCCc1ccc(Cl)cc1)C(CCC(=O)O)CN(CCC(N)=O)C(=O)NCCc1ccc(Cl)cc1 (centres undefined) | 63 µM | – | – | –
Cc1ccc(CCCNC(=O)N(CCC(N)=O)CC(CCC(=O)O)N(CC(CCCCN)N(CC(CCC(=O)O)NC(N)=O)C(=O)NCCCC(C)C)C(=O)NCCc2ccc(Br)cc2)cc1 (centres undefined) | 24 µM | 36 µM | – | –
CC(C)CCCCNC(=O)N(CC(CCC(=O)O)NC(N)=O)C(CCCCN)CN(C(=O)NCCc1ccc(Br)cc1)C(CCC(=O)O)CN(CCC(N)=O)C(=O)NCCCc1ccc(Br)cc1 (centres undefined) | 13 µM | 13 µM | – | –
NCCCCC(CN(C(=O)NCCc1ccc(Br)cc1)C(CCC(=O)O)CN(CCC(N)=O)C(=O)NCCCc1ccc(Br)cc1)N(CC(CCC(=O)O)NC(N)=O)C(=O)NCCCc1ccc(Br)cc1 (centres undefined) | 8.2 µM | 7.5 µM | – | –
CC(C)CCC(=O)NC(CCC(=O)O)CN(CCC1CCC2(CCCCC2)CC1)C(CCCCN)CN(CCCCc1ccc(Br)cc1)[C@@H](CCC(=O)O)CN(CCCCCc1ccc(F)cc1)CCC(N)=O (some centres undefined) | > 100 µM | > 100 µM | – | –
CC(C)CCCNC(=O)N(CC(CCC(=O)O)NC(N)=O)C(CCCCN)CN(C(=O)NCCc1ccc(Cl)cc1)C(CCC(=O)O)CN(CCC(N)=O)C(=O)NCCc1ccccc1 (centres undefined) | 85 µM | – | – | –
CC(C)CCCNC(=O)N(CC(CCC(=O)O)NC(N)=O)C(CCCCN)CN(C(=O)NCCc1ccc(Cl)cc1)C(CCC(=O)O)CN(CCC(N)=O)C(=O)NCCCc1ccccc1 (centres undefined) | 43 µM | – | – | –
CC(C)CCCNC(=O)N(CC(CCC(=O)O)NC(N)=O)C(CCCCN)CN(C(=O)NCCCc1ccccc1)C(CCC(=O)O)CN(CCC(N)=O)C(=O)NCCc1ccc(Br)cc1 (centres undefined) | 38 µM | – | – | –
CC(C)CCCNC(=O)N(CC(CCC(=O)O)NC(N)=O)C(CCCCN)CN(C(=O)NCCc1ccc(Br)cc1)C(CCC(=O)O)CN(CCC(N)=O)C(=O)NCCc1ccc(Br)cc1 (centres undefined) | 17 µM | 41 µM | – | –
CC(C)CCCNC(=O)N(CC(CCC(=O)O)NC(N)=O)C(CCCCN)CN(C(=O)NCCc1ccc(Br)cc1)C(CCC(=O)O)CN(CCC(N)=O)C(=O)NCCCc1ccc([N+](=O)[O-])cc1 (centres undefined) | 41 µM | – | – | –
COc1ccc(CCCNC(=O)N(CCC(N)=O)CC(CCC(=O)O)N(CC(CCCCN)N(CC(CCC(=O)O)NC(N)=O)C(=O)NCCCC(C)C)C(=O)NCCc2ccc(Br)cc2)cc1 (centres undefined) | > 100 µM | > 100 µM | – | –
COc1ccc(CCCNC(=O)N(CC(CCC(=O)O)NC(N)=O)C(CCCCN)CN(C(=O)NCCc2ccc(Br)cc2)C(CCC(=O)O)CN(CCC(N)=O)C(=O)NCCCc2ccc(Br)cc2)cc1 (centres undefined) | 12 µM | 12 µM | – | –
NCCCCC(CN(C(=O)NCCc1ccc(Br)cc1)C(CCC(=O)O)CN(CCC(N)=O)C(=O)NCCCc1ccc(Br)cc1)N(CC(CCC(=O)O)NC(N)=O)C(=O)NCCCc1ccc([N+](=O)[O-])cc1 (centres undefined) | 10 µM | 8.1 µM | – | –
